Data taken from paper PMC8851504 (Proceedings of the National Academy of Sciences of the …, 2022).
Bridge positions count the residues as written; N and C are the ends. Ends that are not written are not given here.

Columns and labels:
[1] = tested on: human ErbB1 receptor (hErbB1) transiently expressed in HEK293T cells; test: BRET assay of ligand-induced ErbB1 activation; type: cell-based; conditions: for Agonism at / potency on mammalian ErbB1 (summary in words): summary statement
[2] = tested on: hypersensitivity of the injected paw in mice; test: Time course of hypersensitivity; type: in vivo, mouse (C57BL/6J); conditions: intraplantar injection in mice
How it was run: (§1)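 Male C57BL/6J mice (5 wk old) were given 200 pmol test compound, or vehicle alone, by shallow intraplantar hind-paw injection in 20 µL saline with 0.1% BSA. After 30 min acclimatisation on bar-bottom enclosures, paw-withdrawal thresholds were measured. Mechanical thresholds used automatic von Frey and thermal thresholds an automated thermal device. Readings were taken 3 d before injection and at 1 h–7 d, blinded, n = 6/group, two-way ANOVA with Šídák's test.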

[3] = tested on: crickets (Acheta domesticus); test: Cricket righting assay after injection; type: in vivo; conditions: intraabdominal injection, up to 41 nmol/g (as stated in main text)
How it was run: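 House crickets (average mass 50 mg) received intraabdominal injections of 2 μL water or test compound at 1.4 to 41.5 nmol/g. Each cricket was then placed on its back and the time taken to right itself was recorded. Treated and water groups were compared by one-way ANOVA with Šídák's test.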

paw inflammation in mice = test: Paw inflammation: visual inspection and paw thickness by calipers; type: in vivo, mouse (C57BL/6J); conditions: 200 pmol i.pl.; over the time course of the experiment
How it was run: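 In male C57BL/6J mice, 200 pmol test compound, or vehicle alone, was injected intraplantar in 20 µL saline with 0.1% BSA. The injected paw was inspected for swelling and reddening at each time point up to 7 d. At 3 d, both hind paws were measured with electronic calipers and expressed as an ipsilateral/contralateral ratio. Groups were n = 6, compared by unpaired t test.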

[4] = tested on: paw-withdrawal threshold to mechanical stimulus in mice; test: Paw-withdrawal threshold to mechanical stimulus; type: in vivo, mouse (C57BL/6J); conditions: 200 pmol i.pl.; measured 1 h to 7 d; vs saline; n = 6 per group
How it was run: as §1

[5] = tested on: fruit flies (Drosophila melanogaster); test: Fruit fly paralysis/survival assay after injection; type: in vivo; conditions: intraabdominal injection, up to 41 nmol/g (as stated in main text)
[6] = tested on: sheep blowflies (Lucilia cuprina); test: Sheep blowfly paralysis/survival assay after injection; type: in vivo; conditions: intraabdominal injection, up to 41 nmol/g (as stated in main text)
[7] = tested on: paw-withdrawal threshold to thermal stimulus in mice; test: Paw-withdrawal threshold to thermal stimulus; type: in vivo, mouse (C57BL/6J); conditions: 200 pmol i.pl.; measured 1 h to 7 d; vs saline; n = 6 per group
How it was run: as §1

[8] = tested on: Erk1/2 phosphorylation downstream of human ErbB1 in HEK293 cells; type: cell-based; conditions: comparison with hEGF; 2.5 or 10 nM; n = 3
How it was run: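 HEK293 cells at ~80% confluence were transfected with 15 ng human ErbB1 plasmid (Lipofectamine LTX) and grown 24 h in DMEM with 10% FBS. […] RIPA lysates containing protease and phosphatase inhibitors were run on SDS-PAGE and probed for phospho-Erk1/2 and GAPDH by fluorescent immunoblot. Phospho-Erk was normalised to GAPDH; n = 3, one-way ANOVA with Šídák's test.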

Substance	Agonism at / potency on mammalian ErbB1 (summary in words) [1]	Hypersensitivity of the injected paw (summary in words) [2]	Activity at hErbB1 (in words) ([1]; BRET, HEK293T cells, Fig. 3A: stimulation with 100 nM ligand)	Effect on crickets after injection [3]	Visual signs of inflammation (e.g., redness or swelling) (paw inflammation in mice)	Paw-withdrawal threshold to mechanical stimulus [4]	Effect on fruit flies after injection [5]	Effect on blowflies after injection [6]	Paw-withdrawal threshold to thermal stimulus [7]	Erk1/2 phosphorylation compared with hEGF [8]
Mg1a (GDISDYGDPCSDDLKDYCIHGDCFFLKELNQPACRCYTGYYGSRCEHIDHN; disulfide 10-23, 18-34, 36-45)	potent agonist of the mammalian EGF receptor ErbB1	long-lasting hypersensitivity	–	–	–	–	–	–	–	–
rMg1a: Mg1a produced by recombinant expression in bacteria with an additional Gly residue at the N terminus (GDISDYGDPCSDDLKDYCIHGDCFFLKELNQPACRCYTGYYGSRCEHIDHN; not fully specified; left off: His6, N-terminal, cleaved | MBP, N-terminal, cleaved)	potent ligand of mammalian ErbB1 with activity comparable to that of hEGF	–	active at hErbB1	no effect	no visual signs of inflammation	significant decrease	no effect	no effect	significant decrease	equivalent to that caused by hEGF
